IMP-1 inh-1 = blocks Pseudomonas aeruginosa IMP-1 metallo-beta-lactamase; purified IMP-1, nitrocefin hydrolysis, epi-absorbance fluorescence; inhibition, % at 5.6 µM; hit rate 0.45% among 290,000;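 active = inhibition above the mean plus 3 SD of all compounds in the same screening run, cut at about 4.5% in these data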;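 also: 0% = IMP-1 with DMSO and 100% = DMSO wells lacking enzyme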
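System – purified recombinant IMP-1 beta-lactamase · Input – IMP-1 dispensed at 0.2 nM · Timing – 15 min preincubation plus 25 min reaction at 25 °C · Signal – Epi-absorbance fluorescence, 480 nm excitation, 530 nm emission · Measure – percent IMP-1 inhibition derived from blank-referenced optical density · Controls – Enzyme-plus-DMSO low control, enzyme-free DMSO high control · Replication – singlicate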
m5-HT2A agonist = mouse HTR2A agonism via beta-arrestin recruitment; activation, % at 7.6 µM; AID 624169; hit rate 0.66% among 360,000; CHO-K1 mHTR2A beta-arrestin complementation, luminescence; percent of 30 µM serotonin response;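 active = activation above a run cutoff, the mean activation of all tested compounds plus 3 SD, cut at about 14% in these data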;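 also: 0% = plate median of compound wells and 100% = 30 µM serotonin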
dFosB act = enhances mouse delta FosB homodimer DNA binding. P13346. purified delta FosB, TAMRA-CDK5 oligo fluorescence polarization; percent of positive-control signal above neutral wells. activation, % at 25 µM. hit rate 0.99% among 340,000. AID 493131;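 active = mean activation above about 17%, with every replicate also reaching it, limit read from the data, passing the limit was not always enough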
Target sequence (P13346 whole entry, looked up): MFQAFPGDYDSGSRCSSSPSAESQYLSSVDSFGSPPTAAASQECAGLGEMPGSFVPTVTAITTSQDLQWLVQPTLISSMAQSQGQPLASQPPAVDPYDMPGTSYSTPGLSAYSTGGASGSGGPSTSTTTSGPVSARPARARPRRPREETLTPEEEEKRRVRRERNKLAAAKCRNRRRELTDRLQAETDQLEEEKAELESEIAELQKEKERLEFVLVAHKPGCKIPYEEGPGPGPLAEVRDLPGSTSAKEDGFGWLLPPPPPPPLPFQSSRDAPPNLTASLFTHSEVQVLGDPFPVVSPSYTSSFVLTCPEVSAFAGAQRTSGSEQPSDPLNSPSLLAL
VIM-2 inhibitor = inhibitors of Pseudomonas aeruginosa VIM-2 metallo-beta-lactamase. AID 1527. hit rate 0.89% among 290,000. inhibition, % at 5.6 µM. purified VIM-2, nitrocefin hydrolysis, epi-absorbance fluorescence;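 active = inhibition above the mean of all tested compounds plus 3 SD, cutoff set per screening run, cut at about 7.5% in these data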;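 also: red hydrolysis product quenches plate fluorescence so inhibitors raise well fluorescence; 0% = enzyme with DMSO and 100% = DMSO without enzyme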
IMP-1 inh-2 = selectivity counter-screen for VIM-2 inhibitors: IMP-1 metallo-beta-lactamase inhibitors | inhibition, % at 5.6 µM | 1,300 tested, under 10 active | shares compounds with VIM-2 inhibitor | purified IMP-1, nitrocefin hydrolysis, epi-absorbance fluorescence; call rule not given here;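 also: 0% = enzyme with vehicle and 100% = vehicle without enzyme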
VIM-2 FRET ctr = VIM-2 FRET inhibition, artifact counter-screen; hit rate 23% among 1,300; purified VIM-2, CCF2 FRET substrate hydrolysis; shares compounds with VIM-2 inhibitor; inhibition, % at 5.6 µM;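 active = inhibition above the mean of all tested compounds plus 3 SD, cut at about 19% in these data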;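 also: 0% = VIM-2 plus DMSO and 100% = no enzyme wells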
TEM-1 counter = selectivity counter-screen for VIM-2 inhibitors: E. coli TEM-1 inhibitors | shares compounds with VIM-2 inhibitor | Purified TEM-1, nitrocefin hydrolysis, epi-absorbance fluorescence | inhibition, % at 5.6 µM | hit rate 3% among 1,300 | AID 1866;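 active = inhibition above that campaign's mean inhibition plus 3 SD, cut at about 0.46% in these data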;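 also: 0% = TEM-1 with DMSO and 100% = TEM-1 with 100 µM potassium clavulanate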
VIM-2 inh conf = confirmation of P. aeruginosa VIM-2 metallo-beta-lactamase inhibitors; shares compounds with VIM-2 inhibitor; purified VIM-2, nitrocefin hydrolysis, epi-absorbance; inhibition, % at 5.6 µM; hit rate 96% among 1,300;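 active = inhibition of the VIM-2 beta-lactamase enzyme above about 11% from the earlier first-round screen, limit read from the data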;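 also: 0% = VIM-2 with DMSO and 100% = buffer wells without enzyme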
Active calls of the source: *; nt = no result shown. Compounds with a hit are over-represented: about 2.5% of the library has one in this group of screens.

SMILES	IMP-1 inh-1	m5-HT2A agonist	dFosB act	VIM-2 inhibitor	IMP-1 inh-2	VIM-2 FRET ctr	TEM-1 counter	VIM-2 inh conf
COc1cc2oc3ccccc3c(=O)c2cc1OC	-2.4	-2.0	-25.7	14.2*	-2.5	-0.4	-3.5	18.3*
C[C@@H]1CN([C@H](C)CO)S(=O)(=O)c2ccc(-c3ccc(C(=O)N(C)C)cc3)cc2O[C@H]1CN(C)C(=O)Cc1ccccn1	nt	2.0	nt	nt	nt	nt	nt	nt
O=C(COc1ccc2c3c(c(=O)oc2c1)CCC3)NCc1cccnc1	-3.2	0.0	-7.6	17.5*	-3.5	-1.1	-6.4	27.0*
O=C(CN1C(=O)c2ccccc2S1(=O)=O)NCc1cccs1	-1.7	4.0	6.9	-1.3	nt	nt	nt	nt
Cc1cc(NC(=S)N(CCN2CCCCC2)Cc2ccco2)ccc1Cl	-0.5	-7.5	-9.4	-2.0	nt	nt	nt	nt
Cc1nnc2c(N3CCN(C(=O)c4ccco4)CC3)nc3ccccc3n12	-2.8	0.5	3.0	12.8*	-3.7	-1.1	-6.9	18.6*
CC1CCc2c(sc(NC(=O)c3cccn3C)c2C(N)=O)C1 (stereo not drawn)	nt	-1.6	-9.0	nt	nt	nt	nt	nt
C[n+]1ccc(/C=N/Nc2nc(Cl)c(C#N)c(Cl)c2Cl)cc1	-7.5	-4.3	-1.9	42.7*	-9.2	34.2*	-13.2	53.1*
CC(CCc1ccccc1)NC(=O)Cn1cccc1C(=O)c1ccccc1 (stereo not drawn)	-1.5	-1.7	-2.7	-5.8	nt	nt	nt	nt
CN(C)CCCNc1ccc(-c2nn(C)c(=O)c3ccccc23)cc1[N+](=O)[O-]	-1.4	-3.4	-8.3	61.3*	-2.9	2.2	-7.8	71.3*
O=C(O)Cn1c2c(c3ccccc31)CSc1ccc(Cl)cc1-2	2.0	-7.3	-4.7	15.2*	-0.5	11.8	-3.9	19.9*
COc1ccc2[nH]c(C(=O)O)c(CCN3C(=O)c4ccc(C(=O)O)cc4C3=O)c2c1	-1.3	0.6	-3.3	70.8*	-3.2	84.5*	-5.1	75.1*
Cc1ccc2cccnc2c1N	-3.2	-0.3	1.6	15.8*	-2.6	-9.8	-5.3	40.5*
Cc1cccn2c(=O)c3cc(C(=O)NCCN4CCOCC4)n(C)c3nc12	-1.1	-4.9	-6.9	19.2*	-2.6	-2.0	-7.6	28.0*
CCn1cc(C(=O)NCCCN(C)C)c(=O)c2cc(F)c(N3CCN(C)CC3)cc21	-6.9	-6.2	-0.7	21.4*	-3.0	4.4	-5.2	36.4*
NS(=O)(=O)c1ccc(-c2ccc(/C=C3\C(=O)Nc4ccccc43)o2)cc1	-0.5	nt	nt	0.4	nt	nt	nt	nt
CC(=O)Nc1ccc(Oc2nc(C(F)(F)F)nc3ccccc23)cc1	-1.7	6.1	1.6	21.2*	-2.9	0.2	-5.4	30.5*
N#Cc1cc2ccncc2c2ccccc12	nt	-0.4	nt	nt	nt	nt	nt	nt
CC(=O)N1CCOc2ccc(S(=O)(=O)NCc3ccc(Cl)cc3)cc21	-2.4	-10.3	-6.6	0.0	nt	nt	nt	nt
Cc1cccc2cccnc12	nt	4.0	-4.6	nt	nt	nt	nt	nt
Cc1ccc(OCCC(=O)OCC(=O)N2CCN(S(=O)(=O)c3ccc(C)cc3)CC2)cc1	nt	7.0	-2.0	nt	nt	nt	nt	nt
O=C(NCc1ccco1)c1cccn2c(=O)c3sccc3nc12	-1.8	-0.1	-45.3	19.4*	-1.7	-2.8	-8.0	34.1*
Clc1cccc(-c2ccc(/C=N/n3cnnc3)o2)c1Cl	-3.5	-5.0	-24.9	29.3*	-2.9	-7.7	-4.6	64.4*
Cc1c(Cl)cccc1-c1ccc(/C=N/n2cnnc2)o1	-0.3	-5.0	-15.8	32.3*	-3.7	-4.9	-6.9	53.1*
C=CCn1c(SCC(=O)N2CCN(CCO)CC2)nc2sc3c(c2c1=O)CCC3	0.4	4.1	-2.0	50.0*	-2.7	1.2	-9.5	64.4*
CC1CCCN(CCCNC(=O)c2cc3c(Cl)nc4ccccc4c3s2)C1 (stereo not drawn)	-1.9	-6.6	-62.5	19.4*	-3.1	0.6	-5.3	31.0*
COc1ccc2oc(C(=O)N3CCN(c4ncccn4)CC3)c(C)c2c1	-3.4	3.3	-11.2	-4.1	nt	nt	nt	nt

Source: PubChem BioAssay
